Measured values: ChEMBL document CHEMBL2331324, “Synthesis and biological evaluation of guanidino analogues of roscovitine” (Eur J Med Chem, 2013)

Experiments:
[1] = molecular target: MAP kinase-activated protein kinase 3 (Homo sapiens) (UniProt Q16644); assay: Inhibition of recombinant MAPKAPK3 (unknown origin) assessed as residual activity using [gamma-33P]ATP as substrate at 1 uM
How it was run: (§1)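 Selectivity panel run under previously published conditions. Screened at 1 μM in duplicate. Reactions started with [γ-33P]ATP (800 cpm/pmol) at 5, 20 or 50 μM, chosen to be at or below each enzyme's ATP Km. Stopped with phosphoric acid, spotted onto P81 filters. Result expressed as residual kinase activity.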

[2] = molecular target: Dual specificity tyrosine-phosphorylation-regulated kinase 2 (Homo sapiens) (UniProt Q92630); assay: Inhibition of recombinant DYRK2 (unknown origin) assessed as residual activity using [gamma-33P]ATP as substrate at 1 uM
How it was run: (§2)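 Recombinant kinase panel screened at 1 µM in duplicate. Reactions started with [γ-33P]ATP (800 cpm/pmol) at 5, 20 or 50 µM, chosen to sit at or below each enzyme's ATP Km. Stopped with phosphoric acid and spotted onto P81 filters. Result given as residual kinase activity.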

[3] = molecular target: Serine/threonine-protein kinase Sgk1 (Homo sapiens) (UniProt O00141); assay: Inhibition of recombinant SGK1 (unknown origin) assessed as residual activity using [gamma-33P]ATP as substrate at 1 uM
Serine/threonine-protein kinase Sgk1 (Homo sapiens), sequence (O00141 whole entry): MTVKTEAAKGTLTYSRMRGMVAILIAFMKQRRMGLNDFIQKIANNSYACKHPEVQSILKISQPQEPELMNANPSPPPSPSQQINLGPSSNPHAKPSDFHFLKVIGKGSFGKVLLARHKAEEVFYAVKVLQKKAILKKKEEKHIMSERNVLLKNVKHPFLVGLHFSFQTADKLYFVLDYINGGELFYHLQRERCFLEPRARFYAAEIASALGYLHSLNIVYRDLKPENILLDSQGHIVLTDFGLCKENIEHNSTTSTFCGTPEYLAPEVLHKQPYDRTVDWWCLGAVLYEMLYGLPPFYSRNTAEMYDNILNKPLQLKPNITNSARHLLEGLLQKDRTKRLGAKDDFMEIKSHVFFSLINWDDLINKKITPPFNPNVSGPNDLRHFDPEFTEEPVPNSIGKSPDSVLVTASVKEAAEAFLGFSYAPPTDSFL
How it was run: (§3)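 Kinase panel screen with each compound at 1 µM, in duplicate. Reactions were started with [γ-33P]ATP (800 cpm/pmol) at 5, 20 or 50 µM, chosen per enzyme to be at or below its ATP Km. Reactions were stopped with phosphoric acid and spotted onto P81 filters. Results are given as residual kinase activity.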

[4] = molecular target: Tyrosine-protein kinase BTK (Homo sapiens) (UniProt Q06187); assay: Inhibition of recombinant BTK (unknown origin) assessed as residual activity using [gamma-33P]ATP as substrate at 1 uM; how it was run: as §2
Tyrosine-protein kinase BTK (Homo sapiens), sequence (Q06187 whole entry): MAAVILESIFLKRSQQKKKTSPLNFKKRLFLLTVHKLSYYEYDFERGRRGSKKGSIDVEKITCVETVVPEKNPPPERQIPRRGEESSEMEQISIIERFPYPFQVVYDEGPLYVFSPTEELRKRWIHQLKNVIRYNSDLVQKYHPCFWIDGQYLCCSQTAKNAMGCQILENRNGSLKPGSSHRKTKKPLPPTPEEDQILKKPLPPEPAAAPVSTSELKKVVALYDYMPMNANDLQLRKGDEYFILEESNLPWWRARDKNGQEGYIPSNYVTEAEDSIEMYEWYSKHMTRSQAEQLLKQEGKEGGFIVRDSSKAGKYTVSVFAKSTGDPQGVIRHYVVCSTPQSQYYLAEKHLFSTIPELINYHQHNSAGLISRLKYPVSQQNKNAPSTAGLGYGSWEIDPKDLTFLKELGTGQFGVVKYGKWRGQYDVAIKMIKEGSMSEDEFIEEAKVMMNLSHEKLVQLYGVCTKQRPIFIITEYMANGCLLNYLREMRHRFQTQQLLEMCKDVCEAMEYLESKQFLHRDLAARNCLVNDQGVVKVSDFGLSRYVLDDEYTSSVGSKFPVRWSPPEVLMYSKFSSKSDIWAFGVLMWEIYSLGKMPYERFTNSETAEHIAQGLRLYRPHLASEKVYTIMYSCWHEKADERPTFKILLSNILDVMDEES

[5] = molecular target: MAP kinase-interacting serine/threonine-protein kinase 2 (Homo sapiens) (UniProt Q9HBH9); assay: Inhibition of recombinant MNK2 (unknown origin) assessed as residual activity using [gamma-33P]ATP as substrate at 1 uM; how it was run: as §1
MAP kinase-interacting serine/threonine-protein kinase 2 (Homo sapiens), sequence (Q9HBH9 whole entry, looked up): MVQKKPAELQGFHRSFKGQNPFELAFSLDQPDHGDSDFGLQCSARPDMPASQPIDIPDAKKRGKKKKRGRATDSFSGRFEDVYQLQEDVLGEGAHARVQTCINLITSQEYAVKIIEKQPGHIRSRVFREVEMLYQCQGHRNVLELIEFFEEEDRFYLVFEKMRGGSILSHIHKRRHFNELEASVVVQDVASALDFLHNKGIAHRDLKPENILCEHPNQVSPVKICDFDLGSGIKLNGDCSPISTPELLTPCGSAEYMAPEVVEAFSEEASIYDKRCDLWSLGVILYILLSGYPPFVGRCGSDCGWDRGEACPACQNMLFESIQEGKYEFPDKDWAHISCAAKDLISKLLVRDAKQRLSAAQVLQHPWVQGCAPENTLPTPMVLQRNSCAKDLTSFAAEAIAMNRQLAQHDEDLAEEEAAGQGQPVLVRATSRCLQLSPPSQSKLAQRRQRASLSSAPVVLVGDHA

[6] = molecular target: MAP/microtubule affinity-regulating kinase 3 (Homo sapiens) (UniProt P27448); assay: Inhibition of recombinant MARK3 (unknown origin) assessed as residual activity using [gamma-33P]ATP as substrate at 1 uM; how it was run: as §1
[7] = molecular target: Fibroblast growth factor receptor 1 (Homo sapiens) (UniProt P11362); assay: Inhibition of recombinant FGF-R1 (unknown origin) assessed as residual activity using [gamma-33P]ATP as substrate at 1 uM; how it was run: as §2
[8] = molecular target: Serine/threonine-protein kinase Chk1 (Homo sapiens) (UniProt O14757); assay: Inhibition of recombinant CHK1 (unknown origin) assessed as residual activity using [gamma-33P]ATP as substrate at 1 uM; how it was run: as §2
Serine/threonine-protein kinase Chk1 (Homo sapiens), sequence (O14757 whole entry): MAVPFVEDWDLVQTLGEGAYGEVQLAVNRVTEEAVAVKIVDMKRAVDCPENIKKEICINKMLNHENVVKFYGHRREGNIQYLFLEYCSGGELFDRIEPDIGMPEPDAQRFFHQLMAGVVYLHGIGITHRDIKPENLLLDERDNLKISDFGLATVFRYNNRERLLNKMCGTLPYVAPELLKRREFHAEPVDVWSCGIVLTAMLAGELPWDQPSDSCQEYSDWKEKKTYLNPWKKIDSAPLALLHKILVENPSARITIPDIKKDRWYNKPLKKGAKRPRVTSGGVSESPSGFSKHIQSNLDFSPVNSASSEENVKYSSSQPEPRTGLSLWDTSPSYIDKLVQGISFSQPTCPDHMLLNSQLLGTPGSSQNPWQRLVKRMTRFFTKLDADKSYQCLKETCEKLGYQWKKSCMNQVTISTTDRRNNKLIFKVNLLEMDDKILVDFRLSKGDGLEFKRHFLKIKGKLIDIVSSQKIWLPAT

[9] = molecular target: Ephrin type-A receptor 4 (Homo sapiens) (UniProt P54764); assay: Inhibition of recombinant EPH-A4 (unknown origin) assessed as residual activity using [gamma-33P]ATP as substrate at 1 uM; how it was run: as §2
[10] = molecular target: Serine/threonine-protein kinase PAK 6 (Homo sapiens) (UniProt Q9NQU5); assay: Inhibition of recombinant PAK6 (unknown origin) assessed as residual activity using [gamma-33P]ATP as substrate at 1 uM; how it was run: as §1
[11] = molecular target: RAC-alpha serine/threonine-protein kinase (Homo sapiens) (UniProt P31749); assay: Inhibition of recombinant PKB alpha (unknown origin) assessed as residual activity using [gamma-33P]ATP as substrate at 1 uM; how it was run: as §1
RAC-alpha serine/threonine-protein kinase (Homo sapiens), sequence (P31749 whole entry): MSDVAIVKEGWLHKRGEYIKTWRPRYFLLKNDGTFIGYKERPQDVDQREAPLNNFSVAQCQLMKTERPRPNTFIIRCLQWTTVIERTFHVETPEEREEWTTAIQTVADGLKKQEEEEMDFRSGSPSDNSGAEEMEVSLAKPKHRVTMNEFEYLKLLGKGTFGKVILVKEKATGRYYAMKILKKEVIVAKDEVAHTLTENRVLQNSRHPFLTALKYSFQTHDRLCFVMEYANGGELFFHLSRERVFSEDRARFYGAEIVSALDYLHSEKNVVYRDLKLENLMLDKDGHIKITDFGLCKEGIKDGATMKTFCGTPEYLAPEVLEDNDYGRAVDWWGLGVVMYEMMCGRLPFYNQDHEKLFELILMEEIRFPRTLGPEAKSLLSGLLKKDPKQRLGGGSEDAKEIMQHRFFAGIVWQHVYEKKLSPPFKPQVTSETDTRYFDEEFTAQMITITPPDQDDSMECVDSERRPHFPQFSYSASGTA

[12] = molecular target: Myosin light chain kinase, smooth muscle (Homo sapiens) (UniProt Q15746); assay: Inhibition of recombinant SMMLCK (unknown origin) assessed as residual activity using [gamma-33P]ATP as substrate at 1 uM; how it was run: as §3
[13] = molecular target: Serine/threonine-protein kinase tousled-like 1 (Homo sapiens) (UniProt Q9UKI8); assay: Inhibition of recombinant TLK1 (unknown origin) assessed as residual activity using [gamma-33P]ATP as substrate at 1 uM; how it was run: as §3
[14] = molecular target: Serine/threonine-protein kinase N2 (Homo sapiens) (UniProt Q16513); assay: Inhibition of recombinant PRK2 (unknown origin) assessed as residual activity using [gamma-33P]ATP as substrate at 1 uM; how it was run: as §1
[15] = molecular target: Receptor tyrosine-protein kinase erbB-4 (Homo sapiens) (UniProt Q15303); assay: Inhibition of recombinant HER4 (unknown origin) assessed as residual activity using [gamma-33P]ATP as substrate at 1 uM; how it was run: as §2
Receptor tyrosine-protein kinase erbB-4 (Homo sapiens), sequence (Q15303 whole entry): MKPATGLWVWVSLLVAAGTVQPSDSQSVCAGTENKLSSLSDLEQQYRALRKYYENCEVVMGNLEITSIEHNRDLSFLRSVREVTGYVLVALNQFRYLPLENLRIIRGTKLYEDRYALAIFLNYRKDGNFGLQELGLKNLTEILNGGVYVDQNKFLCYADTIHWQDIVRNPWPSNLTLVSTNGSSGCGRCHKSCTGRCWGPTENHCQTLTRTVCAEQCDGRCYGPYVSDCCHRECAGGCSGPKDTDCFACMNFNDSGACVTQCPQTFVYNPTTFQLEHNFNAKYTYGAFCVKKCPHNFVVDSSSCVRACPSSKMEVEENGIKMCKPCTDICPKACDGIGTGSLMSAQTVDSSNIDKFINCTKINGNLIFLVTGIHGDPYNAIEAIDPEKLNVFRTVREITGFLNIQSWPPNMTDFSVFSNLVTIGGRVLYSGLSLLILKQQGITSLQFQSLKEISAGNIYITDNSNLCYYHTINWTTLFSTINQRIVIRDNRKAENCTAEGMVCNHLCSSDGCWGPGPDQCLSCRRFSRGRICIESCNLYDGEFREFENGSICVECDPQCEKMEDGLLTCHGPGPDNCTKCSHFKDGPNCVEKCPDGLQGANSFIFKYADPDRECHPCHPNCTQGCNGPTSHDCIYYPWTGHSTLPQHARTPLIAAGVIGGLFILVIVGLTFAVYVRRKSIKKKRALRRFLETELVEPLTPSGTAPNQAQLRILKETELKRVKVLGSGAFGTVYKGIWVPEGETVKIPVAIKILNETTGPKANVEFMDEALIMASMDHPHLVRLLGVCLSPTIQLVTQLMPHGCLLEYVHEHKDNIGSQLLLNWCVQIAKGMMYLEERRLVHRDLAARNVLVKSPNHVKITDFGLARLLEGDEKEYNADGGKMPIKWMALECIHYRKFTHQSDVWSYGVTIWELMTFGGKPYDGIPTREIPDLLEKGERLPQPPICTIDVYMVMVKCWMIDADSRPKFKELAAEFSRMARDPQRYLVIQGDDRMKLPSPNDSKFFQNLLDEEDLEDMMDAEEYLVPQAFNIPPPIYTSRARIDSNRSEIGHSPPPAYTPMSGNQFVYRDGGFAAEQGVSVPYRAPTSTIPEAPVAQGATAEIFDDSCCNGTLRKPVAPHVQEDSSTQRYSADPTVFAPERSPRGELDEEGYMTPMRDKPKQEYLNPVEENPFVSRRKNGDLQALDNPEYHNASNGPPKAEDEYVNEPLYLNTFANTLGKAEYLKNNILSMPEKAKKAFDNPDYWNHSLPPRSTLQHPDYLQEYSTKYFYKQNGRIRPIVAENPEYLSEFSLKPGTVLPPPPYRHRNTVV

[16] = tested on: MCF7; assay: Cell cycle arrest in human MCF7 cells assessed as accumulation of cells in G2+M phase at 100 uM after 24 hrs by propidium iodide staining based flow cytometry relative to untreated control; assay type: functional
How it was run: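 Flow cytometry on MCF7 cells given 100 µM for 24 h. About one million cells fixed in 90% methanol and rehydrated. DNA stained with propidium iodide, read at 488/575 nm (ex/em). The value is the G2+M fraction of treated cells divided by the G2+M fraction of untreated control cells.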

[17] = molecular target: Serine/threonine-protein kinase Nek2 (Homo sapiens) (UniProt P51955); assay: Inhibition of recombinant NEK2a (unknown origin) assessed as residual activity using [gamma-33P]ATP as substrate at 1 uM; how it was run: as §1
Serine/threonine-protein kinase Nek2 (Homo sapiens), sequence (P51955 whole entry): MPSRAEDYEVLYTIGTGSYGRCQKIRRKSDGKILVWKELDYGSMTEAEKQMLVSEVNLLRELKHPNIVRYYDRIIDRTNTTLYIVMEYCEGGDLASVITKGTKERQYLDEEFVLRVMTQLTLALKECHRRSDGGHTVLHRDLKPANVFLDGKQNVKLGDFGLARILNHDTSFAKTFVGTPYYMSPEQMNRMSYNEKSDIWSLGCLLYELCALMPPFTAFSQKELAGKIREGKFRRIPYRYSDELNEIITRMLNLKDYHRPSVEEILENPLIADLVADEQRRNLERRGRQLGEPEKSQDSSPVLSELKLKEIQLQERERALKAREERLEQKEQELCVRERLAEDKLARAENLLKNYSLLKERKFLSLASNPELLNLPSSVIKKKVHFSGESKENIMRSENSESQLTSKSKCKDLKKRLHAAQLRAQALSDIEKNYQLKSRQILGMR

[18] = molecular target: MAP kinase-activated protein kinase 5 (Homo sapiens) (UniProt Q8IW41); assay: Inhibition of recombinant PRAK (unknown origin) assessed as residual activity using [gamma-33P]ATP as substrate at 1 uM; how it was run: as §1
MAP kinase-activated protein kinase 5 (Homo sapiens), sequence (Q8IW41 whole entry): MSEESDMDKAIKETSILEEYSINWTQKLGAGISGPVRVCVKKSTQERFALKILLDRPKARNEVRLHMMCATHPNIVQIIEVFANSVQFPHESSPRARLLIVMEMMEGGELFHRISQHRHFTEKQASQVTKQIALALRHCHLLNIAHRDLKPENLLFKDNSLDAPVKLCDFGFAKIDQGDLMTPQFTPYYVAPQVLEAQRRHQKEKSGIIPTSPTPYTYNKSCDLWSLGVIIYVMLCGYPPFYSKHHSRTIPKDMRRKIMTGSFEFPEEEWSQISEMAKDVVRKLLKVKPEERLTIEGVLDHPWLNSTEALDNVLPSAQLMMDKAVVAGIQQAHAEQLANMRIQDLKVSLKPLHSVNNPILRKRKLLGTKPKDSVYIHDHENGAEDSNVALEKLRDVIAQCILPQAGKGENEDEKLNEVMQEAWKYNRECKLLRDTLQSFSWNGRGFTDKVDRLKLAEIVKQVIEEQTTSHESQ

[19] = tested on: MCF7; assay: Cytotoxicity against human MCF7 cells assessed as inhibition of cell viability after 72 hrs by calcien AM dye based fluorescence analysis; assay type: functional; conditions: MCF7, 72 h
How it was run: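 MCF7 cells grown in DMEM with 10% FBS, 2 mM glutamine, penicillin and streptomycin at 37 °C and 5% CO2. About 10,000 cells per well, left 4 h, then a concentration range added in triplicate, DMSO ≤0.5% final. After 72 h, 1 µg/ml calcein AM (final) for 1 h; fluorescence read at 485/538 nm. Viability given as % of control; IC50 read graphically from dose-response curves; mean of ≥3 independent experiments.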

[20] = molecular target: Calcium/calmodulin-dependent protein kinase type 1 (Homo sapiens) (UniProt Q14012); assay: Inhibition of recombinant CAMK1 (unknown origin) assessed as residual activity using [gamma-33P]ATP as substrate at 1 uM; how it was run: as §2
[21] = tested on: MCF7; assay: Ratio of roscovitine IC50 to compound IC50 for human MCF7 cells after 72 hrs by calcien AM dye based fluorescence analysis; assay type: functional
[22] = molecular target: Cyclin-dependent kinase 2/cyclin E1 (Homo sapiens) (UniProt P24864+P24941); assay: Ratio of roscovitine IC50 to compound IC50 for recombinant CDK2/cyclin E (unknown origin); assay type: protein-complex assay
[23] = molecular target: Cyclin-dependent kinase 1/cyclin B1 (Homo sapiens) (UniProt P06493+P14635); assay: Ratio of roscovitine IC50 to compound IC50 for recombinant CDK1/cyclin B (unknown origin); assay type: protein-complex assay

Activity [1] [%]	Activity [2] [%]	Activity [3] [%]	Activity [4] [%]	Activity [5] [%]	Activity [6] [%]	Activity [7] [%]	Activity [8] [%]	Activity [9] [%]	Activity [10] [%]	Activity [11] [%]	Activity [12] [%]	Activity [13] [%]	Activity [14] [%]	Activity [15] [%]	Activity [17] [%]	Activity [18] [%]	Activity [20] [%]	SMILES	Ratio [16]	IC50 [19] [µM]	further results
80	27	60	53	119	24	4	58	22	26	99	49	9	85	27	73	76	35	CC[C@H](CO)Nc1nc(NC(=N)N)c2ncn(C(C)C)c2n1	1.8	4.5	–
78	16	51	48	122	17	5	46	41	17	107	32	9	84	29	57	74	24	CC[C@@H](CO)Nc1nc(NC(=N)N)c2ncn(C(C)C)c2n1	1.6	1.6	Ratio IC50 [21]: >10; Ratio IC50 [22]: 4.6; Ratio IC50 [23]: 2.7
